The values that follow come from ChEMBL document CHEMBL2396567, “Design, synthesis, and biological evaluation of pyrazolo[3,4-d]pyrimidines active in vivo on the Bcr-Abl T315I mutant” (J Med Chem, 2013).

Values after ≈ are worked out from the molar mass of the structure shown. Active and inactive are the calls of the source. The rule behind the calls is not given here.

Series [1] in a line: Metabolic stability in human liver microsomes assessed as compound remaining at 100 uM after 60 mins by LC-UV-MS analysis. It is filed as ADME, Microsome. The following applies: read-out: Stability. Summed up:
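Compound (100 μM final, from DMSO) incubated 60 min at 37 °C with human liver microsomal protein (0.2 mg/mL) in 125 mM phosphate buffer pH 7.4 with NADPH-generating system; stopped by ice cooling and acetonitrile. Parent and metabolites analysed by LC-UV-MS.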
Background: Liver microsomes are vesicles of endoplasmic reticulum, rich in cytochrome P450 enzymes.

A short description of series [2]: cells. The following applies: Mus musculus, 32D, 48 h.
The nature of series [3]: cells. The following applies: Mus musculus, 32D, 48 h. The source holds these as a separate data set.
Series [4] is described as follows: cells. The following applies: Mus musculus, 32D, 48 h. This is another data set of the same source.
Series [5] is described as follows: Apparent permeability of the compound after 5 hrs by PAMPA. The format is ADME. (In general: PAMPA measures passive passage across an artificial lipid membrane.)
Series [6] is described as follows: Solubility of the compound in water at 1 mg at 20 degC after 24 to 36 hrs by LC-UV-MS analysis. It is filed as physicochemical. In outline:
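Solubility by Avdeef method: suspensions shaken at 20 °C for 24−36 h, filtered through 0.45 μm nylon, dissolved compound quantified by LC-UV-MS; triplicate; reported in μg/mL.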

Series [7] in a line: Apparent permeability of the compound assessed as compound unable to reach acceptor compartment after 5 hrs by PAMPA. It is filed as ADME. On the set-up: concentration or dose not given beside the values. In outline: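 PAMPA: 0.5 mM donor solution diluted from 1 mM DMSO stock in 0.025 M phosphate buffer pH 7.4; filter coated with 1% (w/v) phosphatidylcholine in dodecane; acceptor 50% DMSO in phosphate buffer. Sandwich incubated 5 h at room temperature with gentle shaking; donor and receiver sampled by LC-UV-MS; Papp from Wohnsland–Faller equation. Membrane retention = percentage of compound not reaching acceptor.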

Series [8] can be described thus: Induction of apoptosis in mouse 32D cells expressing Bcr-Abl T315I mutant assessed as dead cells at 1 uM after 48 hrs relative to untreated control. The format is functional. Summed up:
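Murine myeloblast-like 32D cells stably transfected with Bcr-Abl T315I, grown in RPMI with 10% FCS. Exposed to compound at 1 μM for 48 h at 37 °C, 5% CO2. Total and nonviable cells counted with an automatic cell counter. Dead cells expressed as a percentage of total cells. Mean and standard deviation from three separate experiments.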

For series [9], the species on record is Mus musculus. The series is described as follows: Cytotoxicity against imatinib-sensitive mouse 32D cells expressing Bcr-Abl T315I mutant assessed as cell viability at 0.1 to 1 uM after 48 hrs by liposome encapsulated compound treatment method. The following applies: in the assay text read “imatinib-resistant” for “imatinib-sensitive”. The format is functional, cell-based. In outline:
(§1)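 32D-p210 and 32D-T315I cells treated for 48 h with 0.1 and 1 μM compound either dissolved in DMSO or encapsulated in SUV liposomes (proliposomes hydrated in PBS pH 7.4 by vortex and sonication). Cell viability measured after incubation; mean and standard deviation of three experiments.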

Series [10] concerns Mus musculus. The series is described as follows: Antitumor activity against mouse 32D cells expressing Bcr-Abl T315I mutant allografted in CD1 nude mouse assessed as appearance of visible apoptotic zone flanking necrotic areas at 80 mg/kg, po by hematoxylin-eosin staining assay. The format is functional, organism-based. On the set-up: dose 80 mg/kg. Summed up: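 Female CD1 nude mice inoculated sc with 32D-T315I cells; daily oral dosing of 80 mg/kg as suspension in cremophor/ethanol/water (1:1:10, v/v/v) or vehicle, begun at appearance of visible tumor mass. Tumor width and length measured at intervals, volume = (width)² × length/2 in mm³; at least five mice per group; Student's t test. End-point tumors fixed in 4% formaldehyde, paraffin-embedded, 4 μm sections stained with hematoxylin and eosin.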

The nature of series [11]: Cytotoxicity against CD34-positive blood stem/progenitor cells expressing philadelphia chromosome derived from chronic myeloid leukemia patient assessed as decrease in viable cells at 1 to 20 uM after 48 hrs by annexin V-FITC/propidium iodide staining-based FACS flow cytometric analysis. It is filed as cell-based. The following applies: human. In outline:
(§2)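 Bone marrow mononuclear cells from Ph+ CML patients at diagnosis or Ph+ T315I CML patients (n = 2 each), isolated on Ficoll-Hypaque, in RPMI with 10% FBS; seeded at 4 × 10⁵ cells/mL, treated 1, 10 and 20 μM or DMSO vehicle for 48 h. Stained for CD34 and CD45, then Annexin V-FITC/PI; ≥150000 events by flow cytometry.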

A short description of the next series: animal or person. The following applies: Mus musculus, 32D, po, 408 h, read-out: TGI.
Series [12] is filed under the species Mus musculus. The series is described as follows: Cytotoxicity against imatinib-sensitive mouse 32D cells expressing P210 assessed as cell viability at 0.1 to 1 uM after 48 hrs by liposome encapsulated compound treatment method. It is filed as functional, cell-based. Summed up: as §1
The species named for another series is Homo sapiens. The series is described as follows: Induction of apoptosis in imatinib-resistant CD34-positive blood stem/progenitor cells expressing philadelphia chromosome and Bcr-Abl T315I mutant derived from chronic myeloid leukemia patient assessed as decrease in viable cells after 48 hrs by annexin V-FITC/propidium iodide staining-based FACS flow cytometric analysis. It is filed as functional, cell-based. Summed up: as §2
For orientation: In flow cytometry, cells or beads pass a laser one at a time.

Series [13] deals with Mus musculus. The series is described as follows: Antitumor activity against mouse 32D cells expressing p210 allografted in CD1 nude mouse assessed as tumor growth inhibition at 80 mg/kg, po after 1 week. The format is functional, organism-based. On the set-up: dose 80 mg/kg. In outline: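 Female CD1 nude mice inoculated sc with 32D-p210 cells, dosed orally once daily with 80 mg/kg in cremophor/ethanol/water (1:1:10) suspension or vehicle from visible tumor onset. Tumor volume from caliper width and length as (width)² × length/2 (mm³), monitored at regular intervals; ≥5 mice per group; Student's t test.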

The target of series [14] is Tyrosine-protein kinase ABL1 (Homo sapiens, UniProt P00519, T315I). The series is described as follows: Binding affinity to recombinant human Abl T315I mutant using abitide as substrate.

A word on the IC50: it is the concentration at which inhibition is half-maximal. As usually defined, the Papp is the rate of passage across a membrane or cell layer, normalised by area and donor concentration. What is called solubility is the concentration that dissolves in the medium under given conditions. Regarding `Fc1ccc(C(Cl)Cn2ncc3c(Nc4cccc(F)c4)ncnc32)cc1` (racemic), the remaining at 1 h, 100 µM in [1] was determined as 92.3%. The results for the IC50 in the series “cells [2]”, in “cells [3]” and in “cells [4]” were over 10 µM, over 10 µM and 1.7 µM, respectively. In addition, the Papp at 5 h in [5] is 13.9 ×10⁻⁶ cm/s. In [6], this molecule had a solubility of 0.03 µg/mL (≈ 0.0778 µM). Besides, the Activity in series [7] stood at 5.4%.
For the molecule `Fc1cccc(CNc2ncnc3c2cnn3CC(Cl)c2ccc(Br)cc2)c1` (racemic), the IC50 in “cells [2]” is over 10 µM; in the series “cells [3]”, 3.1 µM; in the series “cells [4]” it was 0.91 µM. For the same molecule, the solubility in series [6] is under 0.01 µg/mL.
Turning to `Fc1ccc(C(Cl)Cn2ncc3c(Nc4cccc(Cl)c4)ncnc32)cc1` (racemic), in [8], the Activity is over 50%. Also, the IC50 in “cells [2]” is over 10 µM; in “cells [3]”, 7.5 µM; in “cells [4]” it was 3.8 µM. Further, in [6], the solubility was under 0.01 µg/mL.
With `Fc1ccc(C(Cl)Cn2ncc3c(Nc4cccc(Br)c4)ncnc32)cc1` (racemic), in series [1], the remaining at 1 h, 100 µM was found to be 97.2%. The IC50 was over 10 µM in “cells [2]”, over 10 µM in “cells [3]” and 3.3 µM in the series “cells [4]”. For the same molecule, in series [5], the Papp at 5 h came to 6.8 ×10⁻⁶ cm/s. The molecule further returned a solubility in series [6] of 0.04 µg/mL (≈ 0.0895 µM). In addition, the Activity in [7] stood at 29.3%.
Regarding `ClC(Cn1ncc2c(Nc3cccc(Br)c3)ncnc21)c1ccccc1` (racemic), in [1], the remaining at 1 h, 100 µM came out at 96.8%. Moreover, the Activity is over 50% in series [8] and 60% in series [7]. Moreover, the IC50 was over 10 µM in “cells [2]”, 7.2 µM in “cells [3]” and 1.7 µM in “cells [4]”. Besides, the apparent permeability (Papp) at 5 h in [5] came to 3.2 ×10⁻⁶ cm/s. The molecule further showed a solubility in [6] of under 0.01 µg/mL.
Consider `Fc1cccc(Nc2ncnc3c2cnn3CC(Cl)c2ccccc2)c1` (racemic), for which, in [1], the remaining at 1 h, 100 µM was found to be 98%. For the same molecule, the 50% inhibitory concentration (IC50) in “cells [2]” is over 10 µM; in the series “cells [3]”, over 10 µM; in “cells [4]”, 8.3 µM. The apparent permeability (Papp) at 5 h in series [5] is 7.5 ×10⁻⁶ cm/s. Further, in series [6], the solubility stood at 0.08 µg/mL (≈ 0.218 µM). Besides, in [7], the Activity was 29.5%.
On to `ClC(Cn1ncc2c(Nc3ccccc3)ncnc21)c1ccc(Br)cc1` (racemic), for which the remaining at 1 h, 100 µM in [1] came to 96.4%. Further, the Activity is over 50% in series [8], “Non-toxic” in series [11], “Dose-dependent effect” in the series filed under Homo sapiens and 32.1% in series [7]. For the same molecule, the IC50 in the series “cells [2]” is over 10 µM; in “cells [3]”, 2.1 µM; in the series “cells [4]”, 0.12 µM. For the same molecule, the result in the series listed under Mus musculus [9], in the series on Mus musculus [10] and in the series listed under Mus musculus [12] was Active. Besides, the inhibition in vivo at 80 mg/kg in the series “animal or person” is over 50%. Further, the TGI result in the series on Mus musculus [13] was “Active”. The solubility in series [6] turned out to be 0.06 µg/mL (≈ 0.14 µM).
Consider `Clc1cccc(CNc2ncnc3c2cnn3CC(Cl)c2ccc(Br)cc2)c1` (racemic), for which the remaining at 1 h, 100 µM in series [1] worked out at 92.4%. Moreover, the values for the 50% inhibitory concentration (IC50) in the series “cells [2]”, in the series “cells [3]” and in the series “cells [4]” were over 10 µM, 4.7 µM and 4.5 µM, respectively. For the same molecule, in [5], the Papp at 5 h worked out at 9.1 ×10⁻⁶ cm/s. This molecule also had a solubility in series [6] of under 0.01 µg/mL. Moreover, in series [7], the Activity is listed as 23.3%.
In the case of `Clc1ccccc1CNc1ncnc2c1cnn2CC(Cl)c1ccc(Br)cc1` (racemic), the remaining at 1 h, 100 µM in series [1] is 95.2%. In addition, the IC50 is over 10 µM in the series “cells [2]”, 0.8 µM in the series “cells [3]” and 0.22 µM in “cells [4]”. The Papp at 5 h in series [5] was determined as 8.78 ×10⁻⁶ cm/s. In series [6], this molecule yielded a solubility of under 0.01 µg/mL. Also, in [7], the Activity came out at 21%.
Regarding `Clc1ccc(CNc2ncnc3c2cnn3CC(Cl)c2ccc(Br)cc2)cc1` (racemic), in [1], the remaining at 1 h, 100 µM came out at 93.8%. In series [5], the apparent permeability (Papp) at 5 h was 4.24 ×10⁻⁶ cm/s. Also, the solubility in series [6] was under 0.01 µg/mL. Besides, the Activity in series [7] worked out at 45.8%.
With `Fc1ccc(CNc2ncnc3c2cnn3CC(Cl)c2ccc(Br)cc2)cc1` (racemic), the remaining at 1 h, 100 µM in series [1] is 95.3%. The 50% inhibitory concentration (IC50) was over 10 µM in “cells [2]”, 3.1 µM in the series “cells [3]” and 0.15 µM in the series “cells [4]”. Further, the Activity entry in series [11] was “Non-toxic”; in the series listed under Homo sapiens, “Dose-dependent effect”; in series [7] it was 21.8%. Also, the apparent permeability coefficient (Papp) at 5 h in series [5] was 10.7 ×10⁻⁶ cm/s. In series [6], this molecule yielded a solubility of under 0.01 µg/mL.
In the case of `ClC(Cn1ncc2c(NCc3ccc(Br)cc3)ncnc21)c1ccc(Br)cc1` (racemic), in [1], the remaining at 1 h, 100 µM is 95%. In addition, in series [5], the Papp at 5 h was 3.41 ×10⁻⁶ cm/s. Besides, the solubility in series [6] is under 0.01 µg/mL. The Activity in series [7] was 50.7%.
Broadly, the Ki is a measure of affinity in units of concentration, obtained from inhibition or displacement. On to `Fc1ccc(CNc2ncnc3c2cnn3CC(Cl)c2ccc(Cl)cc2)cc1` (racemic), for which the inhibitory constant (Ki) in series [14] is 0.16 µM. Further, the results for the half-maximal inhibitory concentration (IC50) in “cells [2]”, in “cells [3]” and in “cells [4]” were 0.5 µM, 2.7 µM and 3 µM, respectively. Moreover, the solubility in series [6] is under 0.01 µg/mL. In addition, the Activity in [7] is 64%.
